Reference: ChEMBL document CHEMBL1138786, “Synthesis of benzodithiol-2-yl-substituted nucleoside derivatives as lead compounds having anti-bovine viral diarrhea virus activity” (J Med Chem, 2004)
Values joined by “and” are separate entries in the source; they are usually repeats but may differ in a detail not shown here. Equal values may be shown once.

Experiments:
[1] = Anti BVDV activity in MDBK (Madin-darby bovine kidney) cells; assay type: functional, Bos taurus
In short: (§1)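 MDBK cells in DMEM with 10% heat-inactivated horse serum, penicillin and streptomycin, seeded at 5 × 10^5 cells/ml and incubated overnight at 37 °C. Infected with about 100 focus forming units of BVDV (nose strain) in the presence of graded compound concentrations for 24 h. Monolayers washed with PBS, overlaid with medium containing bactoagar, incubated a further 24 h. Viral foci counted microscopically.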

[2] = Cytotoxicity in MDBK (Madin-darby bovine kidney) cells; assay type: cell-based, Bos taurus; conditions: cattle
In short: (§2)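 Cell viability assay: MDBK cells at 2 × 10^4 per well, cultured with graded compound concentrations at 37 °C for 3 days. Viable cells measured colorimetrically with a water-soluble tetrazolium dye.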

[3] = Anti-bovine viral diarrhoea virus activity relative to ribavirin; assay type: functional, Bos taurus
[4] = Ratio of cytotoxicity to anti BVDV activity of the compound; set-up: species or system Bos taurus; conditions: cattle; for selectivity ratio: read-out: CC50/EC50
[5] = organism: Bos taurus; test: Anti BVDV activity relative to ribavirin; assay type: functional
[6] = organism: Bos taurus; test: Anti BVDV activity relative to ribavirin (Ribavirin EC50 0.61 and CC50 90.2); assay type: functional
[7] = Cytotoxicity in MDBK (Madin-darby bovine kidney) cells (Ribavirin EC50 0.61 and CC50 90.2); assay type: cell-based, Bos taurus; conditions: cattle; in short: as §2
[8] = Anti BVDV activity in MDBK (Madin-darby bovine kidney) cells (Ribavirin EC50 0.61 and CC50 90.2); assay type: functional, Bos taurus; in short: as §1
[9] = organism: Bos taurus; test: Anti BVDV activity relative to ribavirin (EC50 1.2 and CC50 >100); assay type: functional
[10] = Cytotoxicity in MDBK (Madin-darby bovine kidney) cells (Ribavirin EC50 1.2 and CC50 >100); assay type: cell-based, Bos taurus; conditions: cattle; in short: as §2
[11] = Anti BVDV activity in MDBK (Madin-darby bovine kidney) cells (Ribavirin EC50 1.2 and CC50 >100); assay type: functional, Bos taurus; in short: as §1

CSc1ccccc1SCO[C@H]1C[C@H](n2cnc3c(N)ncnc32)O[C@@H]1CO
EC50 [1]: > 100 µM | CC50 [2]: > 100 µM

COC1Sc2ccccc2S1
EC50 [1]: > 100 µM | CC50 [2]: > 100 µM

NC(=O)c1ncn([C@@H]2O[C@H](CO)[C@@H](O)[C@H]2O)n1 [RIBAVIRIN]
EC50rel [3]: 1 | CC50/EC50 [4]: < 150 and > 67 | EC50rel [5]: 1 | EC50 [1]: 1.5 µM and 0.67 µM | CC50 [2]: > 100 µM

Nc1ncnc2c1ncn2[C@H]1C[C@H](OC2Sc3ccccc3S2)[C@@H](CO)O1
selectivity ratio [4]: 1.1 | EC50rel [5]: 42.5 | EC50 [1]: 63.8 µM | CC50 [2]: 68.4 µM

COC(=O)Nc1ccn([C@@H]2O[C@H](CO)C(O)[C@@H]2OC2Sc3ccccc3S2)c(=O)n1 (stereo partly drawn)
EC50rel [6]: 82.5 | CC50 [7]: 60.1 µM | selectivity ratio [4]: 1.19 | EC50 [8]: 50.3 µM

O=c1ccn([C@@H]2O[C@H](CO)C(OC3Sc4ccccc4S3)[C@@H]2O)c(=O)[nH]1 (stereo partly drawn)
selectivity ratio [4]: 1.46 | EC50rel [5]: 75.5 | EC50 [1]: 50.6 µM | CC50 [2]: 73.9 µM

CSc1ccccc1SCO[C@H]1C[C@H](n2ccc(N)nc2=O)O[C@@H]1CO
EC50 [1]: > 100 µM | CC50 [2]: > 100 µM

Cc1cn([C@H]2C[C@H](OC3Sc4ccccc4S3)[C@@H](C)O2)c(=O)[nH]c1=O
selectivity ratio [4]: 0.93 | EC50rel [5]: 57.8 | EC50 [1]: 86.7 µM | CC50 [2]: 81.3 µM

Nc1ncnc2c1ncn2[C@@H]1O[C@H](CO)C(O)[C@@H]1OC1Sc2ccccc2S1 (stereo partly drawn)
selectivity ratio [4]: 1.89 | EC50rel [5]: 58.5 | EC50 [1]: 39.2 µM | CC50 [2]: 74.3 µM

Nc1ccn([C@@H]2O[C@H](CO)C(O)[C@@H]2OC2Sc3ccccc3S2)c(=O)n1 (stereo partly drawn)
selectivity ratio [4]: 2.47 | EC50rel [5]: 42.5 | EC50 [1]: 28.5 µM | CC50 [2]: 70.4 µM

CSc1ccccc1SCO[C@H]1C[C@H](n2cc(C)c(=O)[nH]c2=O)O[C@@H]1CO
selectivity ratio [4]: > 1.1 | EC50rel [5]: 59.7 | EC50 [1]: 89.6 µM | CC50 [2]: > 100 µM

Cc1cn([C@H]2C[C@H](OC3Sc4ccccc4S3)[C@@H](CO)O2)c(=O)[nH]c1=O
EC50rel [3]: 31.2 | selectivity ratio [4]: 1.5 | EC50 [1]: 46.8 µM | CC50 [2]: 72.4 µM

O=c1ccn([C@@H]2O[C@H](CO)C(OC3Sc4ccccc4S3)[C@@H]2OC2Sc3ccccc3S2)c(=O)[nH]1 (stereo partly drawn)
EC50rel [5]: < 71.7 | EC50 [1]: < 48 µM | CC50 [2]: 48 µM

O=c1ccn([C@@H]2O[C@H](CO)C(O)[C@@H]2OC2Sc3ccccc3S2)c(=O)[nH]1 (stereo partly drawn)
selectivity ratio [4]: 1.19 | EC50rel [5]: 84.6 | EC50 [1]: 56.7 µM | CC50 [2]: 67.3 µM

Nc1ccn([C@H]2C[C@H](OC3Sc4ccccc4S3)[C@@H](CO)O2)c(=O)n1
selectivity ratio [4]: 1 | EC50rel [5]: 46.1 | EC50 [1]: 69.1 µM | CC50 [2]: 69.7 µM

CSc1ccccc1SCO[C@H]1C[C@H](n2cnc3c(O)nc(N)nc32)O[C@@H]1CO
EC50 [1]: > 100 µM | CC50 [2]: > 100 µM

OC[C@H]1O[C@@H](n2cnc3c(O)ncnc32)[C@@H](OC2Sc3ccccc3S2)C1O (stereo partly drawn)
EC50rel [9]: 15.3 | selectivity ratio [4]: 3.21 | CC50 [10]: 59.2 µM | EC50 [11]: 18.4 µM

Nc1nc(O)c2ncn([C@H]3C[C@H](OC4Sc5ccccc5S4)[C@@H](CO)O3)c2n1
selectivity ratio [4]: > 1.3 | EC50rel [5]: 52.9 | EC50 [1]: 79.4 µM | CC50 [2]: > 100 µM

Nc1nc(O)c2ncn([C@@H]3O[C@H](CO)C(O)[C@@H]3OC3Sc4ccccc4S3)c2n1 (stereo partly drawn)
selectivity ratio [4]: 5.09 | EC50rel [5]: 21.5 | EC50 [1]: 14.4 µM | CC50 [2]: 73.2 µM
